# Laboratory results as given in ChEMBL document CHEMBL3860038, “Discovery of (R,E)-N-(7-Chloro-1-(1-[4-(dimethylamino)but-2-enoyl]azepan-3-yl)-1H-benzo[d]imidazol-2-yl)-2-methylisonicotinamide (EGF816), a Novel, Potent, and WT Sparing Covalent Inhibitor of Oncogenic (L858R, ex19del) and Resistant (T790M) EGFR Mutants for the Treatment of EGFR Mutant …” (J Med Chem, 2016).
# How the values were obtained:
# [1] = Oral bioavailability in balb/c mouse at 20 mg/kg by liquid chromatography-tandem mass spectrometry; type: ADME, organism-based; conditions: in vivo
# Summary of the method: (§1)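 Rodent PK in male balb/c mice and male Wistar rats; plasma drug levels by LC-MS/MS. Mouse oral dosing at 20 mg/kg, with compounds given as a 0.5% methylcellulose/0.5% Tween 80 suspension or as solutions (PEG300/D5W, or ethanol/PEG300 with Solutol or D5W), depending on compound.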
# [2] = Drug metabolism in mouse liver microsomes assessed as oxidation at acrylate groups; type: ADME
# [3] = AUC in balb/c mouse at 20 mg/kg, po by liquid chromatography-tandem mass spectrometry; type: ADME, organism-based; conditions: in vivo; summary of the method: as §1
# [4] = Drug metabolism in mouse liver microsomes assessed as oxidation at 7-methyl groups; type: ADME
# [5] = biological target: Cytochrome P450 2D6 (Homo sapiens, UniProt P10635); assay: Inhibition of CYP2D6 (unknown origin); type: ADME
# [6] = Drug metabolism in human liver microsomes assessed as oxidation at 7-methyl groups; type: ADME
# [7] = Clearance in balb/c mouse at 5 mg/kg, iv by liquid chromatography-tandem mass spectrometry; type: ADME, organism-based; conditions: in vivo; summary of the method: as §1
# [8] = biological target: Cytochrome P450 3A4 (Homo sapiens, UniProt P08684); assay: Inhibition of CYP3A4 (unknown origin); type: ADME
# [9] = biological target: Epidermal growth factor receptor (Homo sapiens, UniProt P00533, L858R/T790M); assay: Inhibition of EGFR L858R/T790M mutant phosphorylation in human patient derived H1975 cells incubated for 3 hrs by ELISA method; type: cell-based
# [10] = Intrinsic clearance in mouse liver microsomes; type: ADME; conditions: read-out: CLH
# [11] = Inhibition of EGFR E746 to A750 deletion mutant phosphorylation in human patient derived HCC827 cells incubated for 3 hrs by ELISA method; type: cell-based; conditions: HCC827, 3 h
# Summary of the method: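 HCC827 cells plated at 7500/well in 5% FBS/RPMI and left overnight at 37 °C. Then 3 h with a 12-point compound dilution series, no EGF stimulation. Lysed in Triton/protease/phosphatase-inhibitor buffer. Phospho-EGFR (Y1173) read by sandwich ELISA: anti-EGFR capture, anti-phospho-EGFR, anti-rabbit-HRP, chemiluminescence. IC50 from at least duplicates.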
# [12] = Drug metabolism in human liver microsomes assessed as oxidation at acrylate groups; type: ADME
# [13] = Intrinsic clearance in human liver microsomes; type: ADME; conditions: read-out: CLH
# [14] = Drug metabolism in rat liver microsomes assessed as oxidation at 7-methyl groups; type: ADME
# [15] = Aqueous solubility of the compound at pH 6.8; type: physicochemical
# [16] = biological target: Cytochrome P450 2C9 (Homo sapiens, UniProt P11712); assay: Inhibition of CYP2C9 (unknown origin); type: ADME
# [17] = biological target: Epidermal growth factor receptor (Homo sapiens, UniProt P00533, L858R); assay: Inhibition of EGFR L858R mutant phosphorylation in human patient derived H3255 cells incubated for 3 hrs by ELISA method; type: cell-based
# [18] = Drug metabolism in rat liver microsomes assessed as oxidation at acrylate groups; type: ADME
# [19] = biological target: Epidermal growth factor receptor (Homo sapiens, UniProt P00533); assay: Inhibition of wild type EGFR phosphorylation in human HaCaT cells incubated for 3 hrs by ELISA method; type: cell-based
# [20] = Glutathione reactivity assessed as GSH adduct formation incubated for 1 hr using 10 mM glutathione
# Summary of the method: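 Compound incubated 1 h with 10 mM glutathione; GSH adduct formation measured.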
# [21] = AUC in Wistar rat at 3 mg/kg, iv by liquid chromatography-tandem mass spectrometry; type: ADME, organism-based; conditions: in vivo
# [22] = Oral bioavailability in Wistar rat at 10 mg/kg by liquid chromatography-tandem mass spectrometry; type: ADME, organism-based; conditions: in vivo; summary of the method: as §1
# [23] = organism: Homo sapiens; assay: Antitumor activity in NSCLC patient assessed as response rate; type: functional
# [24] = system: Mus musculus; assay: Toxicity in human NCI-H1975 cells xenografted Foxn1 nude mouse assessed as change in body weight at 25 mg/kg, po qd for 5 days (reference value: […]); type: organism-based; conditions: in vivo, 120 h
# [25] = Antitumor activity against human NCI-H1975 cells xenografted in Foxn1 nude mouse assessed as reduction in tumor volume at 25 mg/kg, po qd for 5 days relative to untreated control; type: functional
# Summary of the method: (§2)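 Female Foxn1 nude mice, H1975 cells inoculated subcutaneously. Randomized into groups once tumors reached 150−200 mm³, then dosed by oral gavage once daily for 5 days in 0.5% MC/0.5% Tween80 suspension (10 μL/g). Tumor volumes by caliper, (length × width × width)/2. %T/C = 100 × ΔT/ΔC, or % regression = 100 × ΔT/T_initial when ΔT < 0. Body weight recorded daily.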
# [26] = Cmax in Wistar rat at 10 mg/kg, po by liquid chromatography-tandem mass spectrometry; type: ADME, organism-based; set-up: dose 10 mg/kg, route oral; conditions: in vivo; summary of the method: as §1
# [27] = Mean residence time in balb/c mouse at 5 mg/kg, iv by liquid chromatography-tandem mass spectrometry; type: ADME, organism-based; conditions: in vivo
# [28] = Volume of distribution at steady state in Wistar rat at 3 mg/kg, iv by liquid chromatography-tandem mass spectrometry; type: ADME, organism-based; conditions: in vivo, read-out: Vdss
# Summary of the method: (§3)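 Male animals (balb/c mice or Wistar rats) were used. Compound levels in plasma were measured by LC-MS/MS.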
# [29] = Tmax in balb/c mouse at 20 mg/kg, po by liquid chromatography-tandem mass spectrometry; type: ADME, organism-based; conditions: in vivo; summary of the method: as §1
# [30] = organism: Homo sapiens; assay: Antitumor activity in NSCLC patient assessed as disease control rate; type: functional
# [31] = Time duration during which free plasma concentration stays above in-vitro IC50 level in human NCI-H1975 cells xenografted Foxn1 nude mouse at 25 mg/kg, po qd for 5 days; type: ADME, organism-based; conditions: in vivo, 120 h
# Summary of the method: (§4)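 H1975 xenografts in Foxn1 nude mice, oral dosing once daily for 5 days. Plasma sampled after the last dose on day 5, at 30 min, 3 h, 7 h and 24 h. Free drug exposure was compared with in vitro cellular IC50 across the dosing interval.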
# [32] = AUC in balb/c mouse at 5 mg/kg, iv by liquid chromatography-tandem mass spectrometry; type: ADME, organism-based; conditions: in vivo
# [33] = Antitumor activity against human NCI-H1975 cells xenografted in Foxn1 nude mouse assessed as reduction in tumor volume at 50 mg/kg, po qd for 5 days relative to untreated control; type: functional; summary of the method: as §2
# [34] = Time duration during which free plasma concentration stays above in-vitro IC50 level in human NCI-H1975 cells xenografted Foxn1 nude mouse at 50 mg/kg, po qd for 5 days; type: ADME, organism-based; conditions: in vivo, 120 h; summary of the method: as §4
# [35] = AUC in Wistar rat at 10 mg/kg, po by liquid chromatography-tandem mass spectrometry; type: ADME, organism-based; conditions: in vivo; summary of the method: as §1
# [36] = Mean residence time in Wistar rat at 3 mg/kg, iv by liquid chromatography-tandem mass spectrometry; type: ADME, organism-based; conditions: in vivo
# [37] = Clearance in Wistar rat at 3 mg/kg, iv by liquid chromatography-tandem mass spectrometry relative to liver blood flow; type: ADME, organism-based; conditions: in vivo
# [38] = Tmax in Wistar rat at 10 mg/kg, po by liquid chromatography-tandem mass spectrometry; type: ADME, organism-based; conditions: in vivo; summary of the method: as §1
# [39] = Cmax in balb/c mouse at 20 mg/kg, po by liquid chromatography-tandem mass spectrometry; type: ADME, organism-based; set-up: dose 20 mg/kg, route oral; conditions: in vivo; summary of the method: as §1
# [40] = Clearance in balb/c mouse at 5 mg/kg, iv by liquid chromatography-tandem mass spectrometry relative to liver blood flow; type: ADME, organism-based; conditions: in vivo
# [41] = Volume of distribution at steady state in balb/c mouse at 5 mg/kg, iv by liquid chromatography-tandem mass spectrometry; type: ADME, organism-based; conditions: in vivo, read-out: Vdss; summary of the method: as §3
# [42] = Clearance in Wistar rat at 3 mg/kg, iv by liquid chromatography-tandem mass spectrometry; type: ADME, organism-based; conditions: in vivo; summary of the method: as §1
# [43] = system: Mus musculus; assay: Toxicity in human NCI-H1975 cells xenografted Foxn1 nude mouse assessed as change in body weight at 50 mg/kg, po qd for 5 days (reference value: […]); type: organism-based; conditions: in vivo, 120 h
# [44] = Volume of distribution at steady state in dog at 1 mg/kg, iv by liquid chromatography-tandem mass spectrometry; type: ADME, organism-based, Canis lupus familiaris; conditions: in vivo, read-out: Vdss
# [45] = Mean residence time in dog at 1 mg/kg, iv by liquid chromatography-tandem mass spectrometry; type: ADME, organism-based, Canis lupus familiaris; conditions: in vivo
# [46] = Clearance in dog at 1 mg/kg, iv by liquid chromatography-tandem mass spectrometry; type: ADME, organism-based, Canis lupus familiaris; conditions: in vivo
# [47] = Oral bioavailability in dog at 10 mg/kg by liquid chromatography-tandem mass spectrometry; type: ADME, organism-based, Canis lupus familiaris; conditions: in vivo
# [48] = AUC in dog at 1 mg/kg, iv by liquid chromatography-tandem mass spectrometry; type: ADME, organism-based, Canis lupus familiaris; conditions: in vivo
# [49] = AUC in dog at 10 mg/kg, po by liquid chromatography-tandem mass spectrometry; type: ADME, organism-based, Canis lupus familiaris; conditions: in vivo
# [50] = Tmax in dog at 10 mg/kg, po by liquid chromatography-tandem mass spectrometry; type: ADME, organism-based, Canis lupus familiaris; conditions: in vivo
# [51] = Cmax in dog at 10 mg/kg, po by liquid chromatography-tandem mass spectrometry; type: ADME, organism-based, Canis lupus familiaris; set-up: dose 10 mg/kg, route oral; conditions: in vivo
# [52] = system: Mus musculus; assay: Toxicity in human NCI-H1975 cells xenografted Foxn1 nude mouse assessed as change in body weight at 20 mg/kg, po qd for 5 days (reference value: […]); type: organism-based; conditions: in vivo, 120 h
# [53] = Time duration during which free plasma concentration stays above in-vitro IC50 level in human NCI-H1975 cells xenografted Foxn1 nude mouse at 20 mg/kg, po qd for 5 days; type: ADME, organism-based; conditions: in vivo, 120 h; summary of the method: as §4
# [54] = system: NCI-H1975; assay: Antitumor activity against human NCI-H1975 cells xenografted in Foxn1 nude mouse assessed as reduction in tumor volume dosed orally once daily for 5 days relative to untreated control; type: functional, organism-based; summary of the method: as §2
# [55] = Antitumor activity against human NCI-H1975 cells xenografted in Foxn1 nude mouse assessed as reduction in tumor volume at 20 mg/kg, po qd for 5 days relative to untreated control; type: functional; summary of the method: as §2
# Cytochrome P450 3A4, sequence (P08684 whole entry): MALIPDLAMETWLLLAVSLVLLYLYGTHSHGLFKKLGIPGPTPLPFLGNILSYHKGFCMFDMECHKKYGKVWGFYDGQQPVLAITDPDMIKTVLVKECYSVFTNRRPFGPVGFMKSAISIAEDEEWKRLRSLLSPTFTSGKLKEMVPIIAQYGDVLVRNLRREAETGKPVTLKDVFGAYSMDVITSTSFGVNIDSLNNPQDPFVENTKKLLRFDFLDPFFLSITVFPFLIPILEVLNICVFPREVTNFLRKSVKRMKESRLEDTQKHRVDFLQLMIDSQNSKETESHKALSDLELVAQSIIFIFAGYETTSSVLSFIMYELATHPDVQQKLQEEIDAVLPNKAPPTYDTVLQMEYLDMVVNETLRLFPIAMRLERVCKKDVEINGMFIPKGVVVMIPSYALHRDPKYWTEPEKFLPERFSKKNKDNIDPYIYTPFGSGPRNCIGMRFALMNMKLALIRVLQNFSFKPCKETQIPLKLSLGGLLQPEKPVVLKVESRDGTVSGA
# Cytochrome P450 2C9, sequence (P11712 whole entry): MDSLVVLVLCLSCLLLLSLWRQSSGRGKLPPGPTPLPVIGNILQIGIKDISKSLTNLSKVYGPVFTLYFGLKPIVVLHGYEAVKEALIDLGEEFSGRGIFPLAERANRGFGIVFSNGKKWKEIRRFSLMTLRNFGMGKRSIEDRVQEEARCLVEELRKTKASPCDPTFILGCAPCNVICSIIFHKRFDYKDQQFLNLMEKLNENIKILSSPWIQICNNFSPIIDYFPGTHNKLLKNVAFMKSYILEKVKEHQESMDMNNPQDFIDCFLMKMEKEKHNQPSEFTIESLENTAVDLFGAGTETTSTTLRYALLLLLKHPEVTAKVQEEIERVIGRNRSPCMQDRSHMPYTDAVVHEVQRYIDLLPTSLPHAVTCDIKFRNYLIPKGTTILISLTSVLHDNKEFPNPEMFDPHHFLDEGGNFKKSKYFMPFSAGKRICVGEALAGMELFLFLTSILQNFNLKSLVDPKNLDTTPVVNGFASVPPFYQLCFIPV
# Cytochrome P450 2D6, sequence (P10635 whole entry): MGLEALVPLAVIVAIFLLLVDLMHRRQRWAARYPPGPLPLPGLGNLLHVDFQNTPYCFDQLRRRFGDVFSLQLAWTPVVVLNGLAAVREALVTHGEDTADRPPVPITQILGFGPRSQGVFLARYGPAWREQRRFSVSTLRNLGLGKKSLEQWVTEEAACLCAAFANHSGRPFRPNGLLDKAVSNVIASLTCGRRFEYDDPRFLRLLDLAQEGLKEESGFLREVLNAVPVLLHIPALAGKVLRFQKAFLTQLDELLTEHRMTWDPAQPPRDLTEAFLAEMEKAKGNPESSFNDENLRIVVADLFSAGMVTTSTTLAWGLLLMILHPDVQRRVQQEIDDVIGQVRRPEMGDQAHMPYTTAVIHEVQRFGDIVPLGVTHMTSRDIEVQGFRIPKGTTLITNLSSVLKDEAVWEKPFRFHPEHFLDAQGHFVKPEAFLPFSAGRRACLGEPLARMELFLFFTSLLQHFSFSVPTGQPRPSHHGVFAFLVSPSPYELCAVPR
# Epidermal growth factor receptor (Homo sapiens, UniProt P00533, L858R/T790M), sequence (P00533 25-1210 T790M/L858R limits assumed): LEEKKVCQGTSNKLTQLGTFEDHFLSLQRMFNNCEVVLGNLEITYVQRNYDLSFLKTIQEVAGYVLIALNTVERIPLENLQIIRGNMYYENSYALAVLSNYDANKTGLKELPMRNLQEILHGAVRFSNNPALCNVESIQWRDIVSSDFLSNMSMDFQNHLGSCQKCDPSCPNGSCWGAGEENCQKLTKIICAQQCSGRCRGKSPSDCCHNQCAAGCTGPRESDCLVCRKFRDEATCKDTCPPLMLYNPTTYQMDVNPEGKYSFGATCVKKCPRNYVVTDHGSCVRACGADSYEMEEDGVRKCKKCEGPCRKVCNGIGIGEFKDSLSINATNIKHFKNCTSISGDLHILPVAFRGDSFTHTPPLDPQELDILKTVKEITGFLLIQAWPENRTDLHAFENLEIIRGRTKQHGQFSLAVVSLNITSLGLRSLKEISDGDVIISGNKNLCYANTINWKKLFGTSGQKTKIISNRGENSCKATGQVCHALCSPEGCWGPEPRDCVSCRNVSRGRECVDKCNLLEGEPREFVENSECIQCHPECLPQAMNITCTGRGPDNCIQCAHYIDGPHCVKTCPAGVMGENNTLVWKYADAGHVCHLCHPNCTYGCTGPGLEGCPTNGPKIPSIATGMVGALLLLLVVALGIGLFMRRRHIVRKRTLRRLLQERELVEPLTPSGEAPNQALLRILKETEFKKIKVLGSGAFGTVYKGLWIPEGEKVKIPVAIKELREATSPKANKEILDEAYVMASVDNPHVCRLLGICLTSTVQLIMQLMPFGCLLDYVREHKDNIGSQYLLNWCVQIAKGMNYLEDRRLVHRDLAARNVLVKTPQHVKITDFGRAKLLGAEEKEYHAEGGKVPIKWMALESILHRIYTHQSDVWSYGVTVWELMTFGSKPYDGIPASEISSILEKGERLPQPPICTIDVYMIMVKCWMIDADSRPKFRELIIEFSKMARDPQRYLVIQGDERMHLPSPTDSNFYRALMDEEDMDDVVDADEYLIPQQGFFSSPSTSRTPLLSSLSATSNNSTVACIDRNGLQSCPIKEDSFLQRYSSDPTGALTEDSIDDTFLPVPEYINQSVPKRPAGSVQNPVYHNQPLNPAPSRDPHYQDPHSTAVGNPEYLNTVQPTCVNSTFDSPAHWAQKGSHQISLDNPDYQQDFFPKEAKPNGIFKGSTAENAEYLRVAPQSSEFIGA
# Epidermal growth factor receptor (Homo sapiens, UniProt P00533), sequence (P00533 whole entry): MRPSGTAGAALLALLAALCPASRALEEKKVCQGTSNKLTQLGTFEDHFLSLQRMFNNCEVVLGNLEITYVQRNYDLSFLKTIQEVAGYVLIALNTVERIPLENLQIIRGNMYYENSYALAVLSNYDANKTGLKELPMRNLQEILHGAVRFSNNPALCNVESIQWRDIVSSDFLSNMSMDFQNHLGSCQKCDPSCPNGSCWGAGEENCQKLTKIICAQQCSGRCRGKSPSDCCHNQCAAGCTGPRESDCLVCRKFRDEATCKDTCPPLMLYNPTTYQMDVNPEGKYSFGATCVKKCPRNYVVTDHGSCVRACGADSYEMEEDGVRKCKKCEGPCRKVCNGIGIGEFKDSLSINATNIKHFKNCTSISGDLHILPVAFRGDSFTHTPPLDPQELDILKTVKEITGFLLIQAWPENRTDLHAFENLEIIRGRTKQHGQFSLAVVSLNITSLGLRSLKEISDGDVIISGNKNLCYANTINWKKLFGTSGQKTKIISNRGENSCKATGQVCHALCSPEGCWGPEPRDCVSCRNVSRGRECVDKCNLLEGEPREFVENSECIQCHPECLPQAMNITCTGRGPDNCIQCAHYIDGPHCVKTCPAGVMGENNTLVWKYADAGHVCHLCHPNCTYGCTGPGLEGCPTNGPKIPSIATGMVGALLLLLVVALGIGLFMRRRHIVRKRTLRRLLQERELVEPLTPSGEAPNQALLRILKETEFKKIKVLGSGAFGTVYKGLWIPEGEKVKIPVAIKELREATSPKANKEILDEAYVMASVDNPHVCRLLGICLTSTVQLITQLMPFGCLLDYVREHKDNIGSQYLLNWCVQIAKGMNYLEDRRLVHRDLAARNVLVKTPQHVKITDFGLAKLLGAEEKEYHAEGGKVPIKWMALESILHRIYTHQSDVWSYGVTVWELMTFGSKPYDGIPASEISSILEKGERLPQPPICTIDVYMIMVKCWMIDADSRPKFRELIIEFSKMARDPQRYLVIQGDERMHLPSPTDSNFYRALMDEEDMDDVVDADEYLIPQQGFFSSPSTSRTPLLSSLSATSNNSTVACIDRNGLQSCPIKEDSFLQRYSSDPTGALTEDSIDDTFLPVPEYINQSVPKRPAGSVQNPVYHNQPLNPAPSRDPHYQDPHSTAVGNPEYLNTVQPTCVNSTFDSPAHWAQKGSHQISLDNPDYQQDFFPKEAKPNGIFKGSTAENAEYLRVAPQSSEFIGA
# Epidermal growth factor receptor (Homo sapiens, UniProt P00533, L858R), sequence (P00533 25-1210 L858R limits assumed): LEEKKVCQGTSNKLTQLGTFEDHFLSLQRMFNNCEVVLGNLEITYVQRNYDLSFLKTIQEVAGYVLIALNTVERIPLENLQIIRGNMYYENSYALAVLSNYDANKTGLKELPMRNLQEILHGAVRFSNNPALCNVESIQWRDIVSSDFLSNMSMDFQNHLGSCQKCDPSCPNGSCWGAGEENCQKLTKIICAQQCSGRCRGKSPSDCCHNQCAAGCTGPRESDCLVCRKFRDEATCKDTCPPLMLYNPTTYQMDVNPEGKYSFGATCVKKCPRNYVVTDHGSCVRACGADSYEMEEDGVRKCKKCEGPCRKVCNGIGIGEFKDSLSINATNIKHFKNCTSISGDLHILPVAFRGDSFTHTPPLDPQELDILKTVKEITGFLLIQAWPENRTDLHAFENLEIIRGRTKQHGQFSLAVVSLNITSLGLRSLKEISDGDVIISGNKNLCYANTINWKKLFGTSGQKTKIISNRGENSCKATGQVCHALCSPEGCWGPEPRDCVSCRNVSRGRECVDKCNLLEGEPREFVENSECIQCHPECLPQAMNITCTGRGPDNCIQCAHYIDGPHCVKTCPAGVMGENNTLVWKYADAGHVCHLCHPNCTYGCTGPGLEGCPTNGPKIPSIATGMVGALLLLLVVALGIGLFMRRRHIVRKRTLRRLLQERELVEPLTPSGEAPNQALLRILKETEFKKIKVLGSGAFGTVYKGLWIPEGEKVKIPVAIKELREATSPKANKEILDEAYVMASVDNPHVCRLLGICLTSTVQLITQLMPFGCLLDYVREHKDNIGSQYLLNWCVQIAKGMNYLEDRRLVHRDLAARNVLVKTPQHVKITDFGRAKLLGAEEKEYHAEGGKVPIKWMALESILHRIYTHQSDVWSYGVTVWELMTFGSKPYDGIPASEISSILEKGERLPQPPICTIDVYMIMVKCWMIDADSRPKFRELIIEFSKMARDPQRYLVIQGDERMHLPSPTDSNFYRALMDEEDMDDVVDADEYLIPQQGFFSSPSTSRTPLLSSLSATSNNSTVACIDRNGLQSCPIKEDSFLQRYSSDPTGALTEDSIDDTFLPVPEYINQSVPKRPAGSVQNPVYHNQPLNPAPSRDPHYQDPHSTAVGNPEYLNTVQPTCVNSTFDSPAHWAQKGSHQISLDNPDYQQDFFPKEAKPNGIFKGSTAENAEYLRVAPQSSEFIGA
bioavailability [1] [%],AUC [3] [µM·h],IC50 [5] [nM],clearance [7] [mL/min/kg],IC50 [8] [nM],IC50 [9] [nM],microsomal CLint [10] [µL/min/mg],IC50 [11] [nM],microsomal CLint [13] [µL/min/mg],solubility [15] [µM],IC50 [16] [nM],IC50 [17] [nM],IC50 [19] [nM],Time [34],Structure (SMILES),Drug metabolism [20] [%],T/C [33] [%],Activity [43] [%],further results
6,0.808,> 25000,54,3500,1.39,245,3.93,83,< 2,3400,14.8,250,–,C=CC(=O)N1CCCC[C@@H](n2c(NC(=O)c3cccc(C(F)(F)F)c3)nc3cccc(C)c32)C1,< 5,–,–,Drug metabolism [2]: Metabolite_Detected; Drug metabolism [4]: Metabolite_Detected; Drug metabolism [6]: Metabolite_Detected; Drug metabolism [12]: Metabolite_Detected; Drug metabolism [14]: Metabolite_Detected; Drug metabolism [18]: Metabolite_Detected
60,12.8,7000,31.6,> 25000,–,66,1.52,34,> 175,> 25000,–,–,<= 14 hr,Cc1cc(C(=O)Nc2nc3cccc(Cl)c3n2[C@@H]2CCCCN(C(=O)/C=C/CN(C)C)C2)ccn1 [NAZARTINIB],–,-72,3.8,AUC [21]: 6.53 µM·h; bioavailability [22]: 55%; Activity [23]: 60%; Activity [24]: 5.3%; T/C [25]: -32%; Cmax [26]: 987 nM; MRT [27]: 1.5 h; Vd [28]: 2.4 L/kg; Tmax [29]: 0.83 h; Activity [30]: 93%; Time [31]: <= 14 hr; AUC [32]: 5.34 µM·h; AUC [35]: 12 µM·h; MRT [36]: 2.6 h; CL [37]: 30%; Tmax [38]: 3 h; Cmax [39]: 2940 nM; CL [40]: 35%; Vd [41]: 2.8 L/kg; clearance [42]: 15.7 mL/min/kg
–,–,–,–,–,–,–,–,–,–,–,–,–,–,Cc1cc(C(=O)Nc2nc3cccc(Cl)c3n2[C@@H]2CCCCN(C(=O)/C=C/CN(C)C)C2)ccn1.Cl,–,–,–,Vd [44]: 35.2 L/kg; MRT [45]: 13.8 h; clearance [46]: 43.7 mL/min/kg; bioavailability [47]: 67%; AUC [48]: 0.783 µM·h; AUC [49]: 5.23 µM·h; Tmax [50]: 2.3 h; Cmax [51]: 435 nM
27,2.84,6100,62.5,> 25000,1.51,96,1.48,71,12.7,> 25000,2.65,72,<= 14 hr,Cc1cccc2nc(NC(=O)c3ccnc(C(F)(F)F)c3)n([C@@H]3CCCCN(C(=O)/C=C/CN(C)C)C3)c12,< 5,-64,-3.5,Activity [52]: -0.3%; Time [53]: <= 14 hr; Activity [54]: Dose-dependent effect; T/C [55]: -31%
